Experimental data reported in ChEMBL document CHEMBL1141492, “Potent, exceptionally selective, orally bioavailable inhibitors of TNF-alpha Converting Enzyme (TACE): novel 2-substituted-1H-benzo[d]imidazol-1-yl)methyl)benzamide P1' substituents” (Bioorg Med Chem Lett, 2008).

Key:
[1] = Protein binding in rat serum; assay type: ADME, cell-free
[2] = Protein binding in dog serum; assay type: ADME, cell-free, Canis lupus familiaris
[3] = Protein binding in human serum; assay type: ADME, cell-free
Mus musculus = assay: Reduction of LPS-induced TNFalpha level in orally dosed mouse after 1 hr; assay type: functional; conditions: po
Procedure, shortened: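 Mouse LPS endotoxemia model. LPS and test compound in vehicle were given together by oral gavage at t = 0 h, across several doses. Mice were euthanized 1 h post dose, blood was taken by cardiac puncture, and plasma TNF-α was measured. ED50 was calculated from the dose response.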

Blood = assay: Reduction of LPS-induced TNFalpha in human whole blood; assay type: functional, tissue-based
Procedure, shortened: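 LPS-induced TNF-α production in human whole blood; suppression of TNF-α measured.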

[4] = Apparent permeability across human Caco-2 cells; assay type: ADME, cell-based
Procedure, shortened: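 Apparent permeability measured across Caco-2 cell monolayers in the apical-to-basolateral (A→B) direction.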

Stromelysin-2 = Stromelysin-2 (Homo sapiens, UniProt P09238); assay: Inhibition of MMP10
Procedure, shortened: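 MMP Ki values come from a single determination.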

[5] = biological target: T1, A disintegrin and metalloproteinase with thrombospondin motifs 5 (Homo sapiens, UniProt Q9UNA0); assay: Inhibition of ADAMTS5
T1 sequence (Q9UNA0 whole entry): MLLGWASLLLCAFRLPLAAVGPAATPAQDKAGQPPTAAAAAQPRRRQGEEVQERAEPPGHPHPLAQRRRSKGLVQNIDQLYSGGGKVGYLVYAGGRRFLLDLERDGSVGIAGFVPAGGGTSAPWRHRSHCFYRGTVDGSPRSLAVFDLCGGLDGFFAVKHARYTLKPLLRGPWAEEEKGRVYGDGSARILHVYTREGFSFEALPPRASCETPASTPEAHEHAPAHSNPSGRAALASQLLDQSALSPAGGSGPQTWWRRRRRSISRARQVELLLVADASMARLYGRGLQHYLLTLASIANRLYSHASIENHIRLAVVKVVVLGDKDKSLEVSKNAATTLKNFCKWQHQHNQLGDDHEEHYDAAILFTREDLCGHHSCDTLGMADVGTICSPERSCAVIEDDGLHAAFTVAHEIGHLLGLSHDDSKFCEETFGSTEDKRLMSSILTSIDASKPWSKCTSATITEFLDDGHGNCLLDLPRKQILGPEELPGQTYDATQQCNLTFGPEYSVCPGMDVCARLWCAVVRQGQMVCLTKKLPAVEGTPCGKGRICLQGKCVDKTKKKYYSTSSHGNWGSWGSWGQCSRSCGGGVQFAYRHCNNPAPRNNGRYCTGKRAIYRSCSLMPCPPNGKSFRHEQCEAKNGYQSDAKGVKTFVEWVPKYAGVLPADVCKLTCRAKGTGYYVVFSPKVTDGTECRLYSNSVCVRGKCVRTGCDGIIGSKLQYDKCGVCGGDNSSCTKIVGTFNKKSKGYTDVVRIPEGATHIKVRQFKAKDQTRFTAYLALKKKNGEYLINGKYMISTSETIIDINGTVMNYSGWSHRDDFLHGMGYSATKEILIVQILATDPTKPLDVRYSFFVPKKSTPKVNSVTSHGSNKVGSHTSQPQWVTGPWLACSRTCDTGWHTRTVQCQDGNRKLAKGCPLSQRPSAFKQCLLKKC

[6] = Clearance in Sprague-Dawley rat at 5.0 mg/kg, iv; assay type: ADME, organism-based; set-up: dose 5 mg/kg, route intravenous; conditions: in vivo
Procedure, shortened: (§1)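 Discrete or cassette (n-in-1) dosing, given intravenously and orally. Sprague–Dawley rats received 5.0 mg/kg iv and 8.0 mg/kg po; beagle dogs received 2.0 mg/kg iv and 8.0 mg/kg po. Three animals per dosing group; averaged values reported. AUC is reported in nM h.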

[7] = Oral bioavailability in Sprague-Dawley rat at 8.0 mg/kg; assay type: ADME, organism-based; conditions: in vivo; procedure, shortened: as §1
[8] = Half life in Sprague-Dawley rat at 5.0 mg/kg, iv; assay type: ADME, organism-based; set-up: dose 5 mg/kg, route intravenous; conditions: in vivo; procedure, shortened: as §1
[9] = Volume of distribution at steady state in Sprague-Dawley rat at 5.0 mg/kg, iv; assay type: ADME, organism-based; set-up: dose 5 mg/kg, route intravenous; conditions: in vivo, read-out: Vdss; procedure, shortened: as §1
[10] = AUC in Sprague-Dawley rat at 5.0 mg/kg, iv; assay type: ADME, organism-based; set-up: dose 5 mg/kg, route intravenous; conditions: plasma; procedure, shortened: as §1
[11] = Tmax in Sprague-Dawley rat at 8.0 mg/kg, po; assay type: ADME, organism-based; set-up: dose 8 mg/kg, route oral; conditions: in vivo; procedure, shortened: as §1
[12] = Half life in Sprague-Dawley rat at 8.0 mg/kg, po; assay type: ADME, organism-based; set-up: dose 8 mg/kg, route oral; conditions: in vivo; procedure, shortened: as §1
[13] = AUC in Sprague-Dawley rat at 8.0 mg/kg, po; assay type: ADME, organism-based; set-up: dose 8 mg/kg, route oral; conditions: plasma; procedure, shortened: as §1
[14] = Half life in Beagle dog at 2.0 mg/kg, iv; assay type: ADME, organism-based, Canis lupus familiaris; set-up: dose 2 mg/kg, route intravenous; conditions: in vivo; procedure, shortened: as §1
[15] = Clearance in Beagle dog at 2.0 mg/kg, iv; assay type: ADME, organism-based, Canis lupus familiaris; set-up: dose 2 mg/kg, route intravenous; conditions: in vivo; procedure, shortened: as §1
[16] = Volume of distribution at steady state in Beagle dog at 2.0 mg/kg, iv; assay type: ADME, organism-based, Canis lupus familiaris; set-up: dose 2 mg/kg, route intravenous; conditions: in vivo, read-out: Vdss; procedure, shortened: as §1
[17] = AUC in Beagle dog at 2.0 mg/kg, iv; assay type: ADME, organism-based, Canis lupus familiaris; set-up: dose 2 mg/kg, route intravenous; conditions: plasma; procedure, shortened: as §1
[18] = AUC in Beagle dog at 8.0 mg/kg, po; conditions: plasma
[19] = Tmax in Beagle dog at 8.0 mg/kg, po; conditions: in vivo
[20] = Half life in Beagle dog at 8.0 mg/kg, po; conditions: in vivo
[21] = Oral bioavailability in Beagle dog at 8.0 mg/kg, po; conditions: in vivo

Chain of Stromelysin-2 (P09238 whole entry): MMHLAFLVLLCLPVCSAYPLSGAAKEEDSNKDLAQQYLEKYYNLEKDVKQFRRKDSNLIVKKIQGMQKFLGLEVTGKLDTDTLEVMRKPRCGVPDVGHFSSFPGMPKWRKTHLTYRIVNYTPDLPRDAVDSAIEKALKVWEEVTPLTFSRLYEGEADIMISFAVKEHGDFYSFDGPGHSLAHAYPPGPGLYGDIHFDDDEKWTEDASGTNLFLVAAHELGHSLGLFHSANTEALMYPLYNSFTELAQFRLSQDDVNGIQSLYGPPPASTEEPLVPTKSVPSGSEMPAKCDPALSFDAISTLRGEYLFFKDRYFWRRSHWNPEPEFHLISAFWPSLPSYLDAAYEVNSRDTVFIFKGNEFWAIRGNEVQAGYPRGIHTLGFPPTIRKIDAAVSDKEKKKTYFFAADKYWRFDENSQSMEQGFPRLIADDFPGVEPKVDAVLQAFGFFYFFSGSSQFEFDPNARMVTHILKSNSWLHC

fraction unbound [1]: 0.2
fraction unbound [2]: 0.2
fraction unbound [3]: 0.21
IC50 (Blood): 0.232 µM
Papp [4]: 0.7 ×10⁻⁶ cm/s
IC50 (Stromelysin-2): > 10 µM
Ki [5]: 1 µM
clearance [6]: 26.7 mL/min/kg
bioavailability [7]: 53%
half-life [8]: 3.5 h
Vd [9]: 1.5 L/kg
AUC [10]: 6.85 µM·h
Tmax [11]: 0.3 h
half-life [12]: 2.4 h
AUC [13]: 5.84 µM·h
half-life [14]: 4.2 h
clearance [15]: 10 mL/min/kg
Vd [16]: 1 L/kg
AUC [17]: 9.97 µM·h
AUC [18]: 39.5 µM·h
Tmax [19]: 0.5 h
half-life [20]: 4.8 h
bioavailability [21]: 99%
SMILES: O=C(N[C@@H]1CCOC[C@@H]1C(=O)NO)c1ccc(Cn2c(C(F)(F)F)nc3ccccc32)cc1
ED50 (Mus musculus): 1.9 mg/kg
